Consider 8 molecules from paper PMC3974318 (Memórias do Instituto Oswaldo Cruz, 2013).

The subject of data set [1] is axenic amastigote forms of L. amazonensis. The experiment in a line: Mitochondrial membrane potential by rhodamine 123, flow cytometry. The format is cell-based, Leishmania amazonensis. The conditions noted are these: 3 h, 32 °C, untreated cells 93.7%. (A flow cytometer gives signals particle by particle.)
Data set [2] has as its system axenic amastigotes of Leishmania amazonensis. Description: Cell viability by propidium iodide staining, flow cytometry. Format: cell-based.
The subject of a further data set is Erythrocytes. The experiment in a line: Cytotoxic activity: haemolysis of erythrocytes. Format: cell-based, Human. The conditions noted are these: for toxicity to mammalian erythrocytes (lysis), in words: 3 h, 37 °C. The method in brief:
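Blood from healthy human donors was defibrinated and washed in glycosylated saline. A 3% erythrocyte suspension in glycosylated saline was incubated with a range of test compound concentrations for 3 h at 37 °C. Supernatant absorbance at 550 nm was compared with 1% Triton X-100-treated wells to give percent haemolysis.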

For data set [3], the system named is intracellular trypanosomes. As to conditions: ref Izumi et al. 2012; cited from earlier work.
For another data set, the system named is T. cruzi epimastigotes. The conditions noted are these: extracellular replicative form; ref Izumi et al. (2012); cited from earlier work.
The test system of data set [4] is promastigote forms of Leishmania amazonensis. The experiment in a line: Ultrastructural analysis by SEM and TEM. The format is cell-based. As to conditions: 2.5 µg/mL, 72 h.
The mark [5] stands for this setting: 100 µg/mL, 3 h, 32 °C, negative control 11.4%.

Molecules are shown by their SMILES. “Also recorded” adds a separate entry of the source.

As to `N#CC(C#N)=NNc1cccc(Cl)c1` [CCCP, carbonyl cyanide m-chlorophenylhydrazone, reference compound], the “Rh123 upper right gated population percentage” value in data set [1] (200 µM) worked out at 53.1%.

On to `C=C1CC[C@@H]2[C@](C)(CCC[C@]2(C)C(=O)O)[C@H]1CC/C(C)=C/C(=O)O` [Agathic acid, labd-8(20)-13-dien-15,19-dioic acid], for which the “PI-positive events, upper left quadrant gated percentage” value in data set [2] (setting [5]) is on record as 63.4%. Moreover, the “Rh123 upper right gated population percentage” value in data set [1] (100 µg/mL) was found to be 27.5%.

As for `C[C@@H]1[C@H](O)[C@@H](C)/C=C/C=C/C=C/C=C/C=C/C=C/C=C/[C@H](O[C@@H]2O[C@H](C)[C@@H](O)[C@H](N)[C@@H]2O)C[C@@H]2O[C@](O)(C[C@@H](O)C[C@@H](O)[C@H](O)CC[C@@H](O)C[C@@H](O)CC(=O)O[C@H]1C)C[C@H](O)[C@H]2C(=O)O` [Amphotericin B, reference compound], the “PI-positive events, upper left quadrant gated percentage” value in data set [2] (positive control, concentration not given) is 75.9%.

Regarding `C=C1C[C@@]23CC[C@H]4[C@@](C)(CCC[C@@]4(C)C(=O)O)[C@@H]2CC[C@@H]1C3` [Kaurenoic acid, kaur-16-ene-18-oic acid], the “PI-positive events, upper left quadrant gated percentage” value in data set [2] (setting [5]) amounted to 60.8%. In addition, the “Rh123 upper right gated population percentage” value in data set [1] (100 µg/mL) was determined as 24.4%. The “toxicity to mammalian erythrocytes (lysis), in words” value (shortened to “toxicity to mammalian erythrocytes”) with Erythrocytes is given as “more toxic”. Further, the “selectivity index (SI)” value with Erythrocytes (figures fit CC50/IC50 promastigote) came to 5.

Consider `C=C1CC[C@@H]2C(C)(C)CCC[C@@]2(C)[C@@H]1CC/C(C)=C/C(=O)OC` [Methyl copalate, methyl labd-8(20),13-dien-15-oate], for which the “inhibition of 50% against intracellular trypanosomes” value in data set [3] is given as 0.8 µg/mL.

With `C=C1CC[C@@H]2[C@](C)(CCC[C@@]2(C)C(=O)O)[C@H]1CCc1ccoc1` [Polyaltic acid, 15,16-epoxylabda-8(20),13(16),14-trien-19-oic acid], in the data set with Erythrocytes, the “toxicity to mammalian erythrocytes” value is recorded as “did not cause lysis except at the maximum concentration tested; also recorded: no toxicity was observed, except at the maximum concentration tested”.

Regarding `C=C1CC[C@H]2C(C)(C)[C@@H](O)CC[C@]2(C)[C@H]1CC/C(C)=C/C(=O)O` [Hydroxycopalic acid, 3β-hydroxylabda-8(20),13-dien-15-oic acid], in the data set on T. cruzi epimastigotes, the “ultrastructural changes in epimastigotes” value is “organelle disorganisation and membranous vacuole formation”. The “inhibition of 50% against intracellular trypanosomes” value in data set [3] was 0.6 µg/mL. For the same molecule, the “ultrastructural changes (TEM)” value in data set [4] is “swollen mitochondria with the appearance of concentric membrane structures inside the organelle”. Also, in the data set with Erythrocytes, the “toxicity to mammalian erythrocytes” value is “more toxic”.

As for `C=C1CC[C@@H]2[C@](C)(CCC[C@@]2(C)C(=O)O)[C@H]1CC[C@H](C)CC(=O)O` [Pinifolic acid, labd-8(20)-ene-15,18-dioic acid], the “PI-positive events, upper left quadrant gated percentage” value in data set [2] (setting [5]) was found to be 68.4%. For the same molecule, the “Rh123 upper right gated population percentage” value in data set [1] (100 µg/mL) was 32.4%. The “toxicity to mammalian erythrocytes” value with Erythrocytes was “did not cause lysis except at the maximum concentration tested”; with Erythrocytes (listed as pinifolic acid), “no toxicity was observed, except at the maximum concentration tested”.
